Results published in ChEMBL document CHEMBL1121364, “Nucleoside conjugates as potential antitumor agents. 3. Synthesis and antitumor activity of 1-(beta-D-arabinofuranosyl)cytosine conjugates of corticosteroids” (1980).

What was measured:
L1210 [1] = assay: Antitumor activity in the mice with intraperitoneal implanted L1210 lymphoid leukemia at the dose of 34.8 and 56.1 mg/kg/day x 5 was determined as mean survival of treated group compared to untreated; 9.5/9; format: functional, Mus musculus
Outline: (§1)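 C3D2F1/J female mice (C3H/HeJ female × DBA/2J male), groups of six to eight, average weight 25 g. Inoculated ip with 1 × 10^6 L1210 ascites cells taken from DBA/2Ha donor mice bearing 3-5 day old tumors. Compounds were dissolved in 0.154 N NaOH, neutralized with 0.154 N HCl (final 0.9% NaCl), and given ip daily for 5 days from 24 h post-implant. Median survival T/C; ILS = (T/C − 1) × 100; 30-day survivors counted.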

L1210 [2] = assay: Antitumor activity in mice with intraperitoneal implanted L1210 lymphoid leukemia at the dose 9.2 and 14.9 mg/kg/day x 5 was determined as weight change (g/mouse) on 8th day; format: functional
Outline: (§2)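 C3D2F1/J female mice (C3H/HeJ × DBA/2J), groups of six to eight, average 25 g, inoculated ip with 1 × 10^6 L1210 ascites cells taken from DBA/2Ha donor mice carrying 3-5 day tumors. Compound dissolved in 0.154 N NaOH, then neutralized with 0.154 N HCl to give 0.9% NaCl. Given ip daily for 5 consecutive days starting 24 h after implantation. Body weight change per mouse recorded on day 8.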

L1210 [3] = assay: Antitumor activity in the mice with intraperitoneal implanted L1210 lymphoid leukemia at the dose 34.8 and 56.1 mg/kg/day x 5 was determined as Survival time in days; Range is 8-9 days; format: functional, Mus musculus
Outline: (§3)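 Female C3D2F1/J mice (C3H/HeJ × DBA/2J), groups of six to eight, average weight 25 g. Each mouse got 1 × 10^6 L1210 ascites cells ip, taken from DBA/2Ha donor mice bearing 3-5 day tumors. Compound was dissolved in 0.154 N NaOH and neutralized with 0.154 N HCl (final 0.9% NaCl). Dosed ip daily ×5, starting 24 h after implant. Recorded body weight change on day 8, survival range, median survival and 30-day survivors. ILS = (T/C − 1) × 100.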

L1210 [4] = assay: Antitumor activity in the mice with intraperitoneal implanted L1210 lymphoid leukemia at the dose of 9.2 and 14.9 mg/kg/day x 5 was determined as mean survival of treated group compared to untreated; 9.5/9; format: functional, Mus musculus
L1210 [5] = assay: Antitumor activity in the mice with intraperitoneal implanted L1210 lymphoid leukemia at the dose 34.8 and 56.1 mg/kg/day x 5 was determined as percentage increase in the life span as compared with control tumor bearers; format: functional, Mus musculus; outline: as §3
L1210 [6] = assay: Antitumor activity in the mice with intraperitoneal implanted L1210 lymphoid leukemia at the dose 9.2 and 14.9 mg/kg/day x 5 was determined as Survival time in days; Range is 8-10 days; format: functional, Mus musculus; outline: as §1
L1210 [7] = assay: Antitumor activity in mice with intraperitoneal implanted L1210 lymphoid leukemia at the dose 34.8 and 56.1 mg/kg/day x 5 was determined as weight change (g/mouse) on 8th day; format: functional; outline: as §2
L1210 [8] = assay: Antitumor activity in the mice with intraperitoneal implanted L1210 lymphoid leukemia at the dose 34.8 and 56.1 mg/kg/day x 5 was determined and number of animals survived on 30 th day were reported; 0/8; format: functional, Mus musculus; outline: as §3
L1210 [9] = assay: Antitumor activity in the mice with intraperitoneal implanted L1210 lymphoid leukemia at the dose 9.2 and 14.9 mg/kg/day x 5 was determined as percentage increase in the life span as compared with control tumor bearers; format: functional, Mus musculus; outline: as §1
L1210 [10] = assay: Antitumor activity in the mice with intraperitoneal implanted L1210 lymphoid leukemia at the dose 9.2 and 14.9 mg/kg/day x 5 was determined and number of animals survived on 30 th day were reported; 0/6; format: functional, Mus musculus; outline: as §1

C[C@@H]1C[C@H]2[C@@H]3CCC4=CC(=O)C=C[C@]4(C)[C@@]3(F)[C@@H](O)C[C@]2(C)[C@@]1(O)C(=O)CO.Nc1ccn([C@@H]2O[C@H](CO)[C@@H](O)[C@@H]2O)c(=O)n1
T/C (L1210 [1]): 8.5
Weight change (L1210 [2]): -4.23 g mouse-1
Survival time (L1210 [3]): 8 days
T/C (L1210 [4]): 9.5
ILS (L1210 [5]): -6%
Survival time (L1210 [6]): 8 days
Weight change (L1210 [7]): -2.72 g mouse-1
Survivors (L1210 [8]): 0
ILS (L1210 [9]): -14%
Survivors (L1210 [10]): 0
